Data published in PMC8669655 (ACS Infectious Diseases, 2021).
≈ marks a conversion by molar mass, not a printed value. Entries after “also recorded” stand apart in the source; their conditions may differ. One block for each compound: values may come before it.

How the values were obtained:
[1] = system: E. coli BW25113; test: MIC assay; type: cell-based; conditions: Escherichia coli
Summary of the method: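 Broth microdilution per CLSI in LB. Test compound serially diluted twofold from a 2× stock. Inoculum from a single blood-agar colony, grown in LB at 37 °C to OD600 0.5, diluted to 2.0 × 10^6 CFU/mL stock, then added 1:1. Plates sealed with breathable seal, incubated 20 h at 37 °C, 600 rpm. MIC read visually after brief centrifugation. Six growth and six sterility controls.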

[2] = system: A. baumannii ATCC17978; test: Checkerboard assay with rifampicin; type: cell-based, Acinetobacter baumannii; conditions: listed as pentamidine (1)
Summary of the method: (§1)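 Broth microdilution checkerboard in LB: serial dilutions of test compound and rifampicin combined, in triplicate. Inoculum from a single blood-agar colony, grown in LB at 37 °C to OD600 0.5, diluted to 2.0 × 10^6 CFU/mL stock, 50 μL added per 100 μL well. Sealed plates incubated 20 h, 37 °C, 600 rpm shaking. OD600 read after resuspension. FICI from MICs alone and in combination; ≤0.5 taken as synergy.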

[3] = system: K. pneumoniae ATCC13883; test: Checkerboard assay with rifampicin; type: cell-based, Klebsiella pneumoniae; conditions: listed as pentamidine (1)
Summary of the method: as §1

[4] = system: E. coli 552060.1; test: Checkerboard assay with rifampicin; type: cell-based, Escherichia coli; conditions: E. coli 552060.1 (wild-type clinical isolate)
Summary of the method: as §1

[5] = system: E. coli EQASmcr-2 (EQAS 2016 KP37); test: Checkerboard assay with rifampicin; type: cell-based, Escherichia coli; conditions: E. coli EQASmcr-2 (polymyxin-resistant)
Summary of the method: as §1

[6] = system: E. coli W3110; test: Checkerboard assay with rifampicin; type: cell-based, Escherichia coli; conditions: E. coli W3110 (wild-type)
Summary of the method: as §1

[7] = system: E. coli ATCC25922; test: Checkerboard assay with rifampicin; type: cell-based, Escherichia coli; conditions: E. coli ATCC25922 (wild-type)
Summary of the method: as §1

[8] = system: E. coli EQASmcr-1 (EQAS 2016 412016126); test: Checkerboard assay with rifampicin; type: cell-based, Escherichia coli; conditions: E. coli EQASmcr-1 (polymyxin-resistant)
Summary of the method: as §1

[9] = system: E. coli EQASmcr-3 (EQAS 2017 2013-SQ352); test: Checkerboard assay with rifampicin; type: cell-based, Escherichia coli; conditions: E. coli EQASmcr-3 (polymyxin-resistant), listed as pentamidine (1)
Summary of the method: as §1

[10] = system: P. aeruginosa ATCC27853; test: Checkerboard assay with rifampicin; type: cell-based, Pseudomonas aeruginosa; conditions: listed as pentamidine (1)
Summary of the method: as §1

[11] = system: E. coli BW25113; test: OM permeabilization assay using NPN; type: cell-based, Escherichia coli; conditions: 60 min, relative to 100 μg/mL colistin
Summary of the method: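 Log-phase cells (overnight LB culture diluted 50×, grown to OD600 0.5) pelleted and resuspended to OD600 1.0 in 5 mM HEPES with 20 mM glucose. Test compound serially diluted in triplicate. NPN stock (0.5 mM in acetone) diluted 12.5× in buffer and added. Fluorescence read after 60 min, ex 355 nm / em 420 nm. Uptake % = (F − buffer blank)/(colistin 100 μg/mL − blank) × 100. Compound + NPN no-cell controls included.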

[12] = system: rat L6 muscle cell line; conditions: cited from earlier work

SMILES: N=C(N)c1cccc(OCc2ccc(COc3cccc(C(=N)N)c3)cc2)c1 [compound 23b, 3,3′-[1,4-Phenylenebis(methyleneoxy)]dibenzenecarboximidamide]
FICI [7]: 0.156

SMILES: N=C(N)c1ccc(OCCCOc2ccc(C(=N)N)cc2)cc1 [compound 9, 4,4′-(Propane-1,3-diylbis(oxy))dibenzimidamide]
MIC ([1]; BW25113, compound alone): ≥ 200 µg/mL

SMILES: N=C(N)c1ccc(OCc2ccc3ccc(COc4ccc(C(=N)N)cc4)cc3c2)cc1 [compound 24, 4,4′-((Naphthalene-2,7-diylbis(methylene))bis(oxy))dibenzimidamide]
toxicity against a rat L6 muscle cell line [12]: significant toxicity

SMILES: N=C(N)c1ccc(OCc2ccccc2COc2ccc(C(=N)N)cc2)cc1 [compound 21, 4,4′-((1,2-Phenylenebis(methylene))bis(oxy))dibenzimidamide]
MIC ([1]; BW25113, 20 h, compound alone): > 200 µg/mL
NPN uptake (OM disruption), in words [11]: dose-dependent increase in the fluorescent signal

Second part, led by results:

MIC ([1]; BW25113, compound alone): 200 µg/mL (≈ 543 µM)
SMILES: N=C(N)c1ccc(OCCCCCCCOc2ccc(C(=N)N)cc2)cc1 [compound 10, 4,4′-(Heptane-1,7-diylbis(oxy))dibenzimidamide]

MIC ([1]; BW25113, compound alone): ≥ 200 µg/mL
SMILES: N=C(N)c1ccc(OCCCCCOc2ccc(C(=N)N)cc2)cc1 [compound 1, 4,4′-(Pentane-1,5-diylbis(oxy))dibenzimidamide, reference compound]
FICI [2]: ≤0.125
FICI [3]: ≤0.125
FICI [4]: 0.375
FICI [5]: 0.375
FICI ([6]; listed as pentamidine (1)): ≤0.188
FICI [7]: 0.313
FICI ([8]; listed as pentamidine (1)): ≤0.250
FICI [9]: ≤0.188
FICI [10]: ≤0.500

MIC ([1]; BW25113, 20 h, compound alone): > 200 µg/mL
SMILES: N=C(N)c1ccc(OCc2cccc(COc3ccc(C(=N)N)cc3)c2)cc1 [compound 22, 4,4′-((1,3-Phenylenebis(methylene))bis(oxy))dibenzimidamide]
NPN uptake (OM disruption), in words [11]: dose-dependent increase in the fluorescent signal; also recorded: stronger effect than PMBN
FICI [4]: 0.250
FICI [5]: 0.313
FICI [6]: 0.313
FICI [7]: 0.094
FICI [8]: 0.188

MIC ([1]; BW25113, compound alone): > 200 µg/mL
SMILES: N=C(N)c1ccc(OCCSCCOc2ccc(C(=N)N)cc2)cc1 [compound 15, 4,4′-((Thiobis(ethane-2,1-diyl))bis(oxy))dibenzimidamide]

MIC ([1]; BW25113, compound alone): > 200 µg/mL
SMILES: N=C(N)c1ccc(OCCS(=O)(=O)CCOc2ccc(C(=N)N)cc2)cc1 [compound 16, 4,4′-((Sulfonylbis(ethane-2,1-diyl))bis(oxy))dibenzimidamide]
